By IC50 is commonly meant the concentration that inhibits the measured activity by half. A lower IC50 goes with inhibition by little substance.

Test [1] relates to RPMI-8226. Description: In vitro inhibition of tumor cell growth in the human myeloma 8226 system. Type of test: functional, cell-based. The essentials:
(§1)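 Cells trypsinized, seeded at 7500 cells/well, attached overnight. Serially diluted agent added to quadruplicate cultures; 24 h at 37 °C, 5% CO2, with [3H]thymidine 0.5 μCi/well during the last 4 h. Incorporation counted by scintillation; percent of media-only control from mean CPM. IC50 by linear forecast on a percent control vs log concentration plot.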

Test [2] relates to RPMI-8226. Description: In vitro inhibition of tumor cell growth in the human myeloma 8226/ADR system. Type of test: functional, cell-based. The method in brief: as §1
The test system of test [3] is MCF7. Description: In vitro inhibition of tumor cell growth in the human mammary tumor MCF-7 system. Type of test: functional, cell-based. The essentials:
as §1

Test [4] relates to MCF7. Description: In vitro inhibition of tumor cell growth in the human mammary carcinoma MCF-7/ADR system. Type of test: functional, cell-based. The method in brief:
as §1

Test [5] is filed under the species Homo sapiens. Description: Tumor-specific activity against human breast tumor type at 5 ug/mL concentration after 1 hr exposure time; Activity= no of responses/ no tested, […]. Type of test: functional.
The species entered for test [6] is Homo sapiens. Description: Compound was tested in vitro for activity in a human tumor cloning system at 50 ug/mL concentration after 1 hr exposure time. Type of test: functional. The essentials: (§2)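 Human tumor cloning assay on single-cell suspensions from patient solid tumors and effusions. Cells were exposed for 1 h at 37 °C in McCoy's 5A with 10% heat-inactivated FCS, washed twice, then plated at 5×10^5 cells/mL in 0.3% agar CMRL 1066 over a feeder layer. Colonies (>50 cells) were counted around day 14. A run was evaluable with ≥20 control colonies and under 30% survival with 200 μg/mL vanadate.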

The species named for test [7] is Homo sapiens. Description: Compound was tested in vitro for activity in a human tumor cloning system at 0.5 ug/mL concentration after continuous exposure time. Type of test: functional. The method in brief: (§3)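 Human tumor cloning assay on single-cell suspensions from patient solid tumors and effusions. Drug from DMSO stock was mixed into 0.3% agar CMRL 1066 with the cells, at 5×10^5 cells/mL over a feeder layer, and left for continuous exposure. Colonies (>50 cells) were counted around day 14 by inverted microscope. A run was evaluable with ≥20 control colonies and under 30% survival with 200 μg/mL vanadate.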

Test [8] is filed under the species Homo sapiens. Put plainly: Tumor-specific activity against human ovary tumor type at 5 ug/mL concentration after 1 hr exposure time; Activity= no of responses/ no tested, 1/1. Type of test: functional, Female gonad.
The species entered for test [9] is Homo sapiens. Description: Tumor-specific activity against human ovary tumor type at 50 ug/mL concentration after 1 hr exposure time; Activity= no of responses/ no tested, 1/1. Type of test: functional, Female gonad.
The species entered for test [10] is Homo sapiens. Description: Compound was tested in vitro for activity in a human tumor cloning system at 5 ug/mL concentration after continuous exposure time. Type of test: functional. The essentials:
as §3

The species entered for test [11] is Homo sapiens. Description: Compound was tested in vitro for activity in a human tumor cloning system at 50 ug/mL concentration after continuous exposure time. Type of test: functional. The method in brief:
as §3

Test [12] is filed under the species Homo sapiens. Description: Tumor-specific activity against human total tumor type at 5 ug/mL concentration after 1 hr exposure time; Activity= no of responses/ no tested, 4/5.
Test [13] is filed under the species Homo sapiens. Description: Compound was tested in vitro for activity in a human tumor cloning system at 0.5 ug/mL concentration after 1 hr exposure time. Type of test: functional. The method in brief:
as §2

For test [14], the species on record is Homo sapiens. Description: Compound was tested in vitro for activity in a human tumor cloning system at 5 ug/mL concentration after 1 hr exposure time. Type of test: functional. The essentials: as §2
The species named for test [15] is Homo sapiens. Description: Tumor-specific activity against human breast tumor type at 50 ug/mL concentration after 1 hr exposure time; Activity= no of responses/ no tested, […]. Type of test: functional.
The species entered for test [16] is Homo sapiens. Put plainly: Tumor-specific activity against human gastric tumor type at 0.5 ug/mL concentration after 1 hr exposure time; Activity= no of responses/ no tested, 1/1. Type of test: functional, Stomach.
The species entered for test [17] is Homo sapiens. Description: Tumor-specific activity against human total tumor type at 50 ug/mL concentration after 1 h exposure time; Activity= no of responses/ no tested, 5/5. Type of test: functional.
Test [18] is filed under the species Homo sapiens. Description: Tumor-specific activity against human ovary tumor type at 0.5 ug/mL concentration after 1 hr exposure time; Activity= no of responses/ no tested, 1/2. Type of test: functional, Female gonad.
For test [19], the species on record is Homo sapiens. Description: Tumor-specific activity against human total tumor type at 0.5 ug/mL concentration after 1 hr exposure time; Activity= no of responses/ no tested, 2/5. Type of test: functional.
For test [20], the species on record is Homo sapiens. Description: Tumor-specific activity against human breast tumor type at 0.5 ug/mL concentration after 1 hr exposure time; Activity= no of responses/ no tested, 0/1. Type of test: functional.
For test [21], the species on record is Homo sapiens. Put plainly: Tumor-specific activity against human gastric tumor type at 5 ug/mL concentration after 1 hr exposure time; Activity= no of responses/ no tested, 2/2. Type of test: functional, Stomach.
For test [22], the species on record is Homo sapiens. Put plainly: Tumor-specific activity against human lung, non-small cell tumor type at 50 ug/mL concentration after 1 hr exposure time; Activity= no of responses/ no of evaluable, […]. Type of test: functional.
The species entered for test [23] is Homo sapiens. Put plainly: Tumor-specific activity against human lung, non-small cell tumor type at 0.5 ug/mL concentration after 1 hr exposure time; Activity= no of responses/ no of evaluable, 0/1. Type of test: functional.
Test [24] is filed under the species Homo sapiens. Description: Tumor-specific activity against human gastric tumor type at 50 ug/mL concentration after 1 hr exposure time; Activity= no of responses/ no tested, 1/1. Type of test: functional, Stomach.
The species named for test [25] is Homo sapiens. Description: Tumor-specific activity against human colon tumor type at 50 ug/mL concentration after 1 hr exposure time; Activity= no of responses/ no tested,4/5. Type of test: functional.
For test [26], the species on record is Homo sapiens. Description: Tumor-specific activity against human total tumor type at 50 ug/mL concentration after 1 hr exposure time; Activity= no of responses/ no tested,8/10. Type of test: functional.
Test [27] is filed under the species Homo sapiens. Put plainly: Tumor-specific activity against human breast tumor type at 50 ug/mL concentration after 1 hr exposure time; Activity= no of responses/ no tested,1/2. Type of test: functional.
The species named for test [28] is Homo sapiens. Put plainly: Tumor-specific activity against human ovary tumor type at 5 ug/mL concentration after 1 h exposure time; Activity= no of responses/ no tested,2/2. Type of test: functional, Female gonad.
The species named for test [29] is Homo sapiens. Put plainly: Tumor-specific activity against human total tumor type at 0.5 ug/mL concentration after 1 hr exposure time; Activity= no of responses/ no tested,4/10. Type of test: functional.
Test [30] is filed under the species Homo sapiens. Description: Tumor-specific activity against human colon tumor type at 5 ug/mL concentration after 1 hr exposure time; Activity= no of responses/ no tested,4/5. Type of test: functional.
For test [31], the species on record is Homo sapiens. Description: Tumor-specific activity against human gastric tumor type at 0.5 ug/mL concentration after 1 hr exposure time; Activity= no of responses/ no tested,1/1. Type of test: functional, Stomach.
For test [32], the species on record is Homo sapiens. Put plainly: Tumor-specific activity against human total tumor type at 5 ug/mL concentration after 1 hr exposure time; Activity= no of responses/ no tested,8/10. Type of test: functional.
Test [33] is filed under the species Homo sapiens. Put plainly: Tumor-specific activity against human gastric tumor type at 5 ug/mL concentration after 1 hr exposure time; Activity= no of responses/ no tested,1/1. Type of test: functional, Stomach.
The species entered for test [34] is Homo sapiens. Description: Tumor-specific activity against human ovary tumor type at 50 ug/mL concentration after 1 hr exposure time; Activity= no of responses/ no tested,2/2. Type of test: functional, Female gonad.
The species named for test [35] is Homo sapiens. Description: Tumor-specific activity against human breast tumor type at 5 ug/mL concentration after 1 hr exposure time; Activity= no of responses/ no tested,1/2. Type of test: functional.
The species entered for test [36] is Homo sapiens. Put plainly: Tumor-specific activity against human gastric tumor type at 50 ug/mL concentration after 1 hr exposure time; Activity= no of responses/ no tested,1/1. Type of test: functional, Stomach.
Test [37] is filed under the species Homo sapiens. Description: Tumor-specific activity against human ovary tumor type at 0.5 ug/mL concentration after 1 hr exposure time; Activity= no of responses/ no tested,2/2. Type of test: functional, Female gonad.
The species named for test [38] is Homo sapiens. Description: Tumor-specific activity against human breast tumor type at 0.5 ug/mL concentration after 1 hr exposure time; Activity= no of responses/ no tested,0/2. Type of test: functional.
The species entered for test [39] is Homo sapiens. Put plainly: Tumor-specific activity against human colon tumor type at 0.5 ug/mL concentration after 1 hr exposure time; Activity= no of responses/ no tested,[…]. Type of test: functional.

In the case of `O=C1c2ccccc2C(=O)c2c(NCC(O)CNCc3ccccc3)ccc(NCC(O)CCl)c21` (centres undefined), the IC50 with RPMI-8226 [1] came to 11100 nM; in the test on RPMI-8226 [2], 14300 nM; in the test with MCF7 [3], 8200 nM; in the test on MCF7 [4], 12400 nM.
Take `CCCNCC(O)CNc1ccc(NCC(O)CCl)c2c1C(=O)c1ccccc1C2=O` (centres undefined): the half-inhibitory concentration (IC50) was 9600 nM in the test with RPMI-8226 [1], 12500 nM in the test with RPMI-8226 [2], 3450 nM with MCF7 [3] and 8700 nM in the test with MCF7 [4].
On to `CCN(CC)CC(O)CNc1ccc(NCC(O)CCl)c2c1C(=O)c1ccccc1C2=O` (centres undefined), for which the Activity in the test listed under Homo sapiens [5] amounted to 0; in the test filed under Homo sapiens [8], 2; in the test filed under Homo sapiens [9], 2; in the test filed under Homo sapiens [12], 4; in the test listed under Homo sapiens [15], 1; in the test filed under Homo sapiens [16] it was 1. The Activity in the test filed under Homo sapiens [17] came to 5; in the test filed under Homo sapiens [18], 1; in the test listed under Homo sapiens [19], 2; in the test listed under Homo sapiens [20], 0; in the test listed under Homo sapiens [21], 1; in the test listed under Homo sapiens [22], 1. Besides, the Activity worked out at 0 in the test filed under Homo sapiens [23] and 1 in the test filed under Homo sapiens [24]. The % responders at 50 µg/mL in the test listed under Homo sapiens [6] and in the test filed under Homo sapiens [11] was 100% throughout. Moreover, the % responders at 0.5 µg/mL in the test listed under Homo sapiens [7] stood at 50%; in the test filed under Homo sapiens [13], 40%. For the same molecule, the half-maximal inhibitory concentration (IC50) in the test on RPMI-8226 [1] turned out to be 210 nM; in the test with RPMI-8226 [2], 70 nM; in the test on MCF7 [3], 430 nM; with MCF7 [4], 720 nM. In addition, the figures for the % responders at 5 µg/mL in the test filed under Homo sapiens [10] and in the test filed under Homo sapiens [14] were 100% and 80%, respectively.
Turning to `CCN(CC)CC(O)CNc1ccc(NCC2CO2)c2c1C(=O)c1ccccc1C2=O.O=C(O)/C=C/C(=O)O` (centres undefined), the Activity in the test listed under Homo sapiens [25] was 4; in the test listed under Homo sapiens [26] it was 8; in the test listed under Homo sapiens [27], 1; in the test filed under Homo sapiens [28], 2; in the test listed under Homo sapiens [29], 4; in the test listed under Homo sapiens [30] it was 4. The Activity came out at 1 in the test listed under Homo sapiens [31]; 8 in the test filed under Homo sapiens [32]; 1 in the test filed under Homo sapiens [33]; 2 in the test filed under Homo sapiens [34]; 1 in the test listed under Homo sapiens [35]; 1 in the test filed under Homo sapiens [36]. Moreover, the Activity is 2 in the test filed under Homo sapiens [37], 0 in the test filed under Homo sapiens [38] and 1 in the test filed under Homo sapiens [39]. For the same molecule, the % responders at 50 µg/mL stood at 80% in the test filed under Homo sapiens [6] and 100% in the test filed under Homo sapiens [11]. Besides, the % responders at 0.5 µg/mL in the test listed under Homo sapiens [7] is 89%; in the test filed under Homo sapiens [13], 40%. For the same molecule, the 50% inhibitory concentration (IC50) in the test on RPMI-8226 [1] stood at 10 nM; in the test with RPMI-8226 [2], 9 nM; in the test on MCF7 [3] it was 40 nM; in the test on MCF7 [4] it was 20 nM. Also, the figures for the % responders at 5 µg/mL in the test filed under Homo sapiens [10] and in the test listed under Homo sapiens [14] were 89% and 80%, respectively.
Regarding `CCN(CC)CC(O)CNc1ccc(N)c2c1C(=O)c1ccccc1C2=O` (centres undefined), the concentration for half-maximal inhibition (IC50) in the test with MCF7 [3] is 6000 nM.
On to `COc1cccc2c1C(=O)c1c(O)c3c(c(O)c1C2=O)C[C@@](O)(C(=O)CO)C[C@@H]3O[C@H]1C[C@H](N)[C@H](O)[C@H](C)O1` [DOXORUBICIN], for which the IC50 was determined as 33 nM in the test on RPMI-8226 [1] and 560 nM in the test on RPMI-8226 [2].
In the case of `O=C1c2c(O)ccc(O)c2C(=O)c2c(NCCNCCO)ccc(NCCNCCO)c21` [MITOXANTRONE], the half-maximal inhibitory concentration (IC50) was found to be 30 nM with RPMI-8226 [1], 180 nM in the test on RPMI-8226 [2], 5 nM in the test with MCF7 [3] and 4000 nM in the test with MCF7 [4].

The values are drawn from ChEMBL document CHEMBL1125355, “Novel non-cross resistant diaminoanthraquinones as potential chemotherapeutic agents” (J Med Chem, 1992).
